Data reported in ChEMBL document CHEMBL3097989, “Antimicrobial activity of de novo designed cationic peptides against multi-resistant clinical isolates” (Eur J Med Chem, 2014).

How the values were obtained:
Klebsiella pneumoniae [1] = assay: Antibacterial activity against Klebsiella pneumoniae M9885 clinical isolate expressing blaKPC-2 gene by microdilution test; format: functional
Summary of the method: (§1)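 MIC by standard broth microdilution following CLSI recommendations, in Mueller Hinton broth supplemented with Ca²⁺ (20-25mg/L) and Mg²⁺ (10-12.5mg/L); peptides tested against a panel of multi-resistant clinical isolates plus ATCC reference strains.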

Enterococcus faecium [2] = assay: Antibacterial activity against Enterococcus faecium PZAP95 by microdilution test; format: functional; summary of the method: as §1
[3] = Toxicity in human RBC assessed as hemolytic activity relative to control; format: cell-based, Erythrocyte; conditions: red blood cells (RBC), read-out: Activity
Summary of the method: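 Heparinized human whole blood diluted 3x in PBS and centrifuged 10 min at 1500 rpm, repeated three times. Cells resuspended to 10% (v/v), then diluted to about 0.5% (v/v). Peptides added at various concentrations for 30 min at 37 °C. Supernatant absorbance read at 550 nm. Lysis calculated against buffer (0%) and water (100%). Readings taken in triplicate and averaged.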

[4] = test system: Staphylococcus haemolyticus; assay: Antibacterial activity against Staphylococcus haemolyticus M2976 clinical isolate expressing mecA gene by microdilution test; format: functional
Summary of the method: (§2)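 MIC by standard broth microdilution following CLSI recommendations, in Mueller Hinton broth supplemented with Ca²⁺ (20-25 mg/L) and Mg²⁺ (10-12.5 mg/L); ATCC reference strains included in the panel.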

Enterococcus gallinarum [5] = assay: Antibacterial activity against Enterococcus gallinarum M2685 clinical isolate expressing vanC1 and vanA gene by microdilution test; format: functional; summary of the method: as §1
Staphylococcus aureus [6] = assay: Antibacterial activity against Staphylococcus aureus M6794 clinical isolate expressing mecA gene by microdilution test; format: functional; summary of the method: as §2
Klebsiella pneumoniae [7] = assay: Antibacterial activity against Klebsiella pneumoniae PFAV3 by microdilution test; format: functional; summary of the method: as §1
Acinetobacter sp. [8] = assay: Antibacterial activity against Acinetobacter sp. M5179 clinical isolate expressing blaOXA-51 gene by microdilution test; format: functional; summary of the method: as §1
Klebsiella pneumoniae [9] = assay: Antibacterial activity against Klebsiella pneumoniae M9170 clinical isolate expressing blaOXA-GIII gene by microdilution test; format: functional; summary of the method: as §1
Klebsiella pneumoniae [10] = assay: Antibacterial activity against Klebsiella pneumoniae M7647 clinical isolate expressing blaVIM, blaCTX-M-2, blaTEM-1 and blaSHV-1 gene by microdilution test; format: functional; summary of the method: as §1
Escherichia coli [11] = assay: Antibacterial activity against Escherichia coli M9209 clinical isolate expressing blaKPC-2 gene by microdilution test; format: functional; summary of the method: as §1
[12] = test system: Staphylococcus epidermidis; assay: Antibacterial activity against Staphylococcus epidermidis M2919 clinical isolate expressing mecA gene by microdilution test; format: functional; summary of the method: as §2
Enterococcus faecium [13] = assay: Antibacterial activity against Enterococcus faecium M2664 clinical isolate expressing vanA gene by microdilution test; format: functional; summary of the method: as §1
Pseudomonas aeruginosa [14] = assay: Antibacterial activity against Pseudomonas aeruginosa M5109 clinical isolate expressing blaVIM and blaGES-1 gene by microdilution test; format: functional; summary of the method: as §2
Staphylococcus aureus [15] = assay: Antibacterial activity against Staphylococcus aureus M6820 clinical isolate expressing mecA gene by microdilution test; format: functional; summary of the method: as §2
Enterococcus faecalis [16] = assay: Antibacterial activity against Enterococcus faecalis ATCC 51299 clinical isolate expressing vanB gene by microdilution test; format: functional; summary of the method: as §1
Acinetobacter sp. [17] = assay: Antibacterial activity against Acinetobacter sp. M5277 clinical isolate expressing blaPER gene by microdilution test; format: functional; summary of the method: as §1
Enterococcus faecalis [18] = assay: Antibacterial activity against Enterococcus faecalis M4899 clinical isolate expressing vanB gene by microdilution test; format: functional; summary of the method: as §1
[19] = test system: Staphylococcus haemolyticus; assay: Antibacterial activity against Staphylococcus haemolyticus M3014 by microdilution test; format: functional; summary of the method: as §2
Escherichia coli [20] = assay: Antibacterial activity against Escherichia coli PABC11 clinical isolate expressing blaCTX-M-2 gene by microdilution test; format: functional; summary of the method: as §1
Pseudomonas aeruginosa [21] = assay: Antibacterial activity against Pseudomonas aeruginosa M7907 clinical isolate expressing blaPER gene by microdilution test; format: functional; summary of the method: as §2
Escherichia coli [22] = assay: Antibacterial activity against Escherichia coli PNEU23 clinical isolate expressing blaOXA-GIII and blaTEM-1 gene by microdilution test; format: functional; summary of the method: as §1
Enterococcus faecalis [23] = assay: Antibacterial activity against Enterococcus faecalis M6983 clinical isolate expressing vanA gene by microdilution test; format: functional; summary of the method: as §1
Klebsiella pneumoniae [24] = assay: Antibacterial activity against Klebsiella pneumoniae M9140 clinical isolate expressing blaCIT gene by microdilution test; format: functional; summary of the method: as §1
Staphylococcus cohnii = assay: Antibacterial activity against Staphylococcus cohnii M6767 clinical isolate expressing mecA gene by microdilution test; format: functional; summary of the method: as §2
Klebsiella pneumoniae [25] = assay: Antibacterial activity against Klebsiella pneumoniae M5825 clinical isolate expressing blaGES-3 and blaCTX-M-2 gene by microdilution test; format: functional; summary of the method: as §1
Enterococcus faecium [26] = assay: Antibacterial activity against Enterococcus faecium M2304 clinical isolate expressing vanA gene by microdilution test; format: functional; summary of the method: as §1
Acinetobacter sp. [27] = assay: Antibacterial activity against Acinetobacter sp. M9665 clinical isolate expressing blaOXA-51 gene by microdilution test; format: functional; summary of the method: as §1
Enterococcus faecalis [28] = assay: Antibacterial activity against Enterococcus faecalis ATCC 29212 by microdilution test; format: functional; summary of the method: as §1
Pseudomonas aeruginosa [29] = assay: Antibacterial activity against Pseudomonas aeruginosa ATCC 27853 by microdilution test; format: functional; summary of the method: as §1
Pseudomonas aeruginosa [30] = assay: Antibacterial activity against Pseudomonas aeruginosa M5200 clinical isolate expressing blaVIM and blaGES-1 gene by microdilution test; format: functional; summary of the method: as §2
Klebsiella pneumoniae [31] = assay: Antibacterial activity against Klebsiella pneumoniae M13540 clinical isolate expressing blaKPC-2 gene by microdilution test; format: functional; summary of the method: as §1
Pseudomonas aeruginosa [32] = assay: Antibacterial activity against Pseudomonas aeruginosa M7728 clinical isolate expressing blaIMP gene by microdilution test; format: functional; summary of the method: as §2
Escherichia coli [33] = assay: Antibacterial activity against Escherichia coli M7859 clinical isolate expressing blaCIT gene by microdilution test; format: functional; summary of the method: as §1
Klebsiella pneumoniae [34] = assay: Antibacterial activity against Klebsiella pneumoniae M9375 clinical isolate expressing blaCTX-M-2, blaTEM-1 and blaSHV-1 gene by microdilution test; format: functional; summary of the method: as §1
Enterococcus gallinarum [35] = assay: Antibacterial activity against Enterococcus gallinarum M2723 clinical isolate expressing vanC1 and vanA gene by microdilution test; format: functional; summary of the method: as §1
Staphylococcus aureus [36] = assay: Antibacterial activity against Staphylococcus aureus P33 clinical isolate expressing msrA gene by microdilution test; format: functional; summary of the method: as §2
Staphylococcus aureus [37] = assay: Antibacterial activity against Staphylococcus aureus M4046 clinical isolate expressing mecA gene by microdilution test; format: functional; summary of the method: as §2
Pseudomonas aeruginosa [38] = assay: Antibacterial activity against Pseudomonas aeruginosa M11005 clinical isolate expressing blaKPC-2 gene by microdilution test; format: functional; summary of the method: as §1
Enterococcus faecium [39] = assay: Antibacterial activity against Enterococcus faecium M6261 by microdilution test; format: functional; summary of the method: as §1
Staphylococcus aureus [40] = assay: Antibacterial activity against Staphylococcus aureus P28 clinical isolate expressing ermA gene by microdilution test; format: functional; summary of the method: as §2
Klebsiella pneumoniae [41] = assay: Antibacterial activity against Klebsiella pneumoniae M1803 clinical isolate expressing blaPER-2, blaCTX-M-2, blaTEM-1, blaSHV and blaOXA-9 gene by microdilution test; format: functional; summary of the method: as §1
Acinetobacter sp. [42] = assay: Antibacterial activity against Acinetobacter sp. M5282 clinical isolate expressing blaOXA-51 gene by microdilution test; format: functional; summary of the method: as §1
Klebsiella pneumoniae [43] = assay: Antibacterial activity against Klebsiella pneumoniae M9491 clinical isolate expressing blaMOX gene by microdilution test; format: functional; summary of the method: as §1
Klebsiella pneumoniae [44] = assay: Antibacterial activity against Klebsiella pneumoniae M9310 clinical isolate expressing blaCTX-M-2, blaTEM-1 and blaSHV-1 gene by microdilution test; format: functional; summary of the method: as §1
Staphylococcus hominis = assay: Antibacterial activity against Staphylococcus hominis M2973 clinical isolate expressing mecA gene by microdilution test; format: functional; summary of the method: as §2
Enterococcus faecium [45] = assay: Antibacterial activity against Enterococcus faecium M2619 clinical isolate expressing vanB gene by microdilution test; format: functional; summary of the method: as §1
Staphylococcus aureus [46] = assay: Antibacterial activity against Staphylococcus aureus ATCC 29213 by microdilution test; format: functional; summary of the method: as §2
Acinetobacter sp. [47] = assay: Antibacterial activity against Acinetobacter sp. M7489 clinical isolate expressing blaOXA-51 and blaTEM gene by microdilution test; format: functional; summary of the method: as §1

In the case of H-GLLKKWLKKWKEFKRIVGY-NH2, the MIC90 (Klebsiella pneumoniae [1]) is reported as 64 mg/L, the MIC90 (Enterococcus faecium [2]) is reported as 16 mg/L and the hemolysis [3] is reported as 39.8%. For the same substance, the MIC90 [4] was 8 mg/L, the MIC90 (Enterococcus gallinarum [5]) was 16 mg/L and the MIC90 (Staphylococcus aureus [6]) was 64 mg/L. It also gave an MIC90 (Klebsiella pneumoniae [7]) of 128 mg/L, an MIC90 (Acinetobacter sp. [8]) of 32 mg/L and an MIC90 (Klebsiella pneumoniae [9]) of 32 mg/L. It also gave an MIC90 (Klebsiella pneumoniae [10]) of 32 mg/L, an MIC90 (Escherichia coli [11]) of 64 mg/L and an MIC90 [12] of 16 mg/L. The MIC90 (Enterococcus faecium [13]) was 8 mg/L, the MIC90 (Pseudomonas aeruginosa [14]) was 64 mg/L and the MIC90 (Staphylococcus aureus [15]) was 128 mg/L. For the same substance, the MIC90 (Enterococcus faecalis [16]) was 256 mg/L, the MIC90 (Acinetobacter sp. [17]) was 8 mg/L and the MIC90 (Enterococcus faecalis [18]) was 128 mg/L. For the same substance, the MIC90 [19] was 8 mg/L, the MIC90 (Escherichia coli [20]) was 32 mg/L and the MIC90 (Pseudomonas aeruginosa [21]) was 64 mg/L. For the same substance, the MIC90 (Escherichia coli [22]) was 32 mg/L, the MIC90 (Enterococcus faecalis [23]) was 128 mg/L and the MIC90 (Klebsiella pneumoniae [24]) was 32 mg/L. The MIC90 (Staphylococcus cohnii) was 16 mg/L, the MIC90 (Klebsiella pneumoniae [25]) was 8 mg/L and the MIC90 (Enterococcus faecium [26]) was 16 mg/L. It also gave an MIC90 (Acinetobacter sp. [27]) of 32 mg/L, an MIC90 (Enterococcus faecalis [28]) of 128 mg/L and an MIC90 (Pseudomonas aeruginosa [29]) of 64 mg/L. The MIC90 (Pseudomonas aeruginosa [30]) was 64 mg/L, the MIC90 (Klebsiella pneumoniae [31]) was 16 mg/L and the MIC90 (Pseudomonas aeruginosa [32]) was 64 mg/L. It also gave an MIC90 (Escherichia coli [33]) of 32 mg/L, an MIC90 (Klebsiella pneumoniae [34]) of 64 mg/L and an MIC90 (Enterococcus gallinarum [35]) of 32 mg/L. The MIC90 (Staphylococcus aureus [36]) was 128 mg/L, the MIC90 (Staphylococcus aureus [37]) was 128 mg/L and the MIC90 (Pseudomonas aeruginosa [38]) was 64 mg/L. For the same substance, the MIC90 (Enterococcus faecium [39]) was 16 mg/L, the MIC90 (Staphylococcus aureus [40]) was 64 mg/L and the MIC90 (Klebsiella pneumoniae [41]) was 32 mg/L. For the same substance, the MIC90 (Acinetobacter sp. [42]) was 8 mg/L, the MIC90 (Klebsiella pneumoniae [43]) was 64 mg/L and the MIC90 (Klebsiella pneumoniae [44]) was 16 mg/L. It also gave an MIC90 (Staphylococcus hominis) of 4 mg/L, an MIC90 (Enterococcus faecium [45]) of 16 mg/L and an MIC90 (Staphylococcus aureus [46]) of 64 mg/L. The MIC90 (Acinetobacter sp. [47]) was 16 mg/L.
